# Data from ChEMBL document CHEMBL1121617, “Antihypertensive ureidopiperidines” (1980).
# The source made the active and inactive calls. No cut-off for these calls is given here.
# Assays:
# [1] = system: Rattus norvegicus; assay: The percent fall in systolic blood pressure at 1.5 / 4 hr after peroral administration of 40 mg/kg in conscious renal hypertensive rats (RHR).; assay type: functional, Artery; settings: route oral
# Procedure, shortened: (§1)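 Conscious renal hypertensive rats, four per group, dosed orally. Starting systolic pressures were 160–200 mmHg. Percentage fall in systolic pressure was taken at 1.5 and/or 4 h after dosing. Falls under 10% were scored as ±.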
# [2] = system: Rattus norvegicus; assay: Starting systolic blood pressure at dose of 50 mg/kg in rat; assay type: functional, Artery
# Procedure, shortened: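 Mean systolic blood pressure before dosing for each group of four DOCA/saline hypertensive rats given 50 mg/kg orally. It indicates how far hypertension was established.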
# [3] = system: Rattus norvegicus; assay: The percent fall in systolic blood pressure at 1.5 / 4 hr after peroral administration of 50 mg/kg in DOCA/saline hypertensive rats at 24 hr; Non significant; assay type: functional, organism-based; set-up: dose 50 mg/kg; settings: Artery, at 50 mg/kg
# [4] = system: Rattus norvegicus; assay: The percent fall in systolic blood pressure at 1.5 / 4 hr after peroral administration of 50 mg/kg in DOCA/saline hypertensive rats at 6 hr; assay type: functional, Artery; settings: route oral
# [5] = system: Rattus norvegicus; assay: The percent fall in systolic blood pressure at 1.5 / 4 h after peroral administration of 50 mg/kg in DOCA/saline hypertensive rats at 2 hr; assay type: functional, Artery; settings: route oral
# [6] = system: Rattus norvegicus; assay: Starting systolic blood pressure at dose of 10 mg/kg; assay type: functional, Artery
# Procedure, shortened: (§2)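 DOCA/saline hypertensive rats, four per group, dosed orally at 50, 25 or 10 mg/kg. Mean starting systolic pressure was recorded for each group. Systolic pressure was then read 2, 6 and 24 h after dosing and reported as percentage fall from the starting value.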
# [7] = system: Rattus norvegicus; assay: The percent fall in systolic blood pressure at 1.5 / 4 hr after peroral administration of 25 mg/kg in DOCA/saline hypertensive rats at 6 hr; assay type: functional, Artery; settings: route oral; procedure, shortened: as §2
# [8] = system: Rattus norvegicus; assay: The percent fall in systolic blood pressure at 1.5 / 4 hr after peroral administration of 10 mg/kg in DOCA/saline hypertensive rats at 2 hr; assay type: functional, Artery; settings: route oral; procedure, shortened: as §2
# [9] = system: Rattus norvegicus; assay: The percent fall in systolic blood pressure at 1.5 / 4 hr after peroral administration of 10 mg/kg in DOCA/saline hypertensive rats at 6 h; Non significant, p>0.05; assay type: functional, organism-based; set-up: dose 10 mg/kg; settings: Artery, at 10 mg/kg; procedure, shortened: as §2
# [10] = system: Rattus norvegicus; assay: Percent fall in systolic blood pressure at 1.5 / 4 hr after peroral administration of 50 mg/kg in DOCA/saline hypertensive rats at 6 h; Non significant; assay type: functional, organism-based; set-up: dose 50 mg/kg; settings: Artery, at 50 mg/kg
# [11] = system: Rattus norvegicus; assay: The percent fall in systolic blood pressure at 1.5 / 4 hr after peroral administration of 10 mg/kg in DOCA/saline hypertensive rats at 24 hr; Non significant, p>0.05; assay type: functional, organism-based; set-up: dose 10 mg/kg; settings: Artery, at 10 mg/kg; procedure, shortened: as §2
# [12] = system: Rattus norvegicus; assay: The percent fall in systolic blood pressure at 1.5 / 4 hr after peroral administration of 25 mg/kg in DOCA/saline hypertensive rats at 2 hr; assay type: functional, Artery; settings: route oral; procedure, shortened: as §2
# [13] = system: Rattus norvegicus; assay: Starting systolic blood pressure at dose of 25 mg/kg; assay type: functional, Artery; procedure, shortened: as §2
# [14] = system: Rattus norvegicus; assay: The percent fall in systolic blood pressure at 1.5 / 4 hr after peroral administration of 25 mg/kg in DOCA/saline hypertensive rats at 24 hr; Non significant, p>0.05; assay type: functional, organism-based; set-up: dose 25 mg/kg; settings: Artery, at 25 mg/kg
# [15] = system: Rattus norvegicus; assay: The percent fall in systolic blood pressure at 1.5 / 4 hr after peroral administration of 10 mg/kg in DOCA/saline hypertensive rats at 6 hr; assay type: functional, Artery; settings: route oral; procedure, shortened: as §2
# [16] = system: Rattus norvegicus; assay: The percent fall in systolic blood pressure at 1.5 / 4 hr after peroral administration of 10 mg/kg in DOCA/saline hypertensive rats at 24 hr; Non significant; assay type: functional, organism-based; set-up: dose 10 mg/kg; settings: Artery, at 10 mg/kg
# [17] = system: Rattus norvegicus; assay: The percent fall in systolic blood pressure at 1.5 / 4 hr after peroral administration of 50 mg/kg in DOCA/saline hypertensive rats at 24 hr; assay type: functional, Artery; settings: route oral; procedure, shortened: as §2
# [18] = system: Rattus norvegicus; assay: The percent fall in systolic blood pressure at 1.5 / 4 hr after peroral administration of 75 mg/kg in conscious renal hypertensive rats (RHR).; assay type: functional, Artery; settings: route oral; procedure, shortened: as §1
# [19] = system: Rattus norvegicus; assay: The percent fall in systolic blood pressure at 1.5 / 4 hr after peroral administration of 50 mg/kg in DOCA/saline hypertensive rats at 2 hr; Non significant; assay type: functional, organism-based; set-up: dose 50 mg/kg; settings: Artery, at 50 mg/kg
# [20] = system: Rattus norvegicus; assay: The percent fall in systolic blood pressure after peroral administration of 50 mg/kg in DOCA/saline hypertensive rats at 24 hr; settings: route oral
# [21] = system: Rattus norvegicus; assay: The percent fall in systolic blood pressure at 1.5 / 4 hr after peroral administration of 10 mg/kg in DOCA/saline hypertensive rats at 24 hr; assay type: functional, Artery; settings: route oral
smiles,measurement,setting,value
COc1ccc(NC(=O)NC2CCN(CCCC(=O)c3ccccc3)CC2)cc1,Activity,[1],<10
O=C(Nc1ccc(Cl)cc1)NC1CCN(CCCC(=O)c2ccccc2)CC1,SP,[2],200 mmHg
same,Fall,[3],Not significant
same,Fall,[4],25%
same,Fall,[5],30%
O=C(NC(=O)c1ccccc1)NC1CCN(CCCC(=O)c2ccccc2)CC1,SP,[6],173 mmHg
same,Fall,[7],26%
same,SP,[2],169 mmHg
same,Fall,[8],22%
same,Fall,[9],Not significant
same,Fall,[10],Not significant
same,Fall,[3],Not significant
same,Fall,[11],Not significant
same,Fall,[12],28%
same,Fall,[5],21%
same,SP,[13],178 mmHg
same,Fall,[14],Not significant
O=C(NC1CCN(CCc2c[nH]c3ccccc23)CC1)c1ccccc1 [INDORAMIN],Fall,[15],31%
same,SP,[6],197 mmHg
same,Fall,[7],29%
same,SP,[2],198 mmHg
same,Fall,[8],33%
same,Fall,[4],45%
same,Fall,[12],25%
same,Fall,[5],41%
same,Fall,[16],inactive
same,SP,[13],178 mmHg
same,Fall,[17],38%
same,Activity,[1],38
same,Fall,[14],inactive
O=C(NC(=O)c1cccs1)NC1CCN(CCc2c[nH]c3ccccc23)CC1,Fall,[15],46%
same,SP,[6],169 mmHg
same,Fall,[7],46%
same,SP,[2],193 mmHg
same,Fall,[8],50%
same,Fall,[11],Not significant
same,Fall,[4],38%
same,Fall,[12],43%
same,Fall,[5],47%
same,SP,[13],171 mmHg
same,Fall,[17],38%
same,Fall,[14],Not significant
Cc1cccc(C)c1NC(=O)NC1CCN(CCc2c[nH]c3ccccc23)CC1,Activity,[18],<10
CCN(C(=O)Nc1ccccc1)C1CCN(CCc2c[nH]c3ccccc23)CC1,Fall,[19],Not significant
same,SP,[2],170 mmHg
same,Fall,[10],Not significant
same,Fall,[3],Not significant
O=C(NC(=O)c1ccccc1)NC1CCN(CC(=O)c2c[nH]c3ccccc23)CC1,Fall,[19],Not significant
same,SP,[2],178 mmHg
same,Fall,[10],Not significant
same,Fall,[3],Not significant
O=C(Nc1ccccc1C(F)(F)F)NC1CCN(CCc2c[nH]c3ccccc23)CC1,Activity,[1],<10
COc1ccc(C(=O)NC(=O)NC2CCN(CC(O)COc3ccccc3OC)CC2)cc1 (stereo not drawn),Fall,[19],Not significant
same,SP,[2],162 mmHg
same,Fall,[10],Not significant
same,Fall,[3],Not significant
COc1ccc(NC(=O)NC2CCN(CCc3c[nH]c4ccccc34)CC2)cc1,Activity,[1],27
O=C(NC(=O)c1ccccc1)NC1CCN(CC(O)COc2cccc3ccccc23)CC1 (stereo not drawn),Fall,[19],Not significant
same,SP,[2],185 mmHg
same,Fall,[10],Not significant
same,Fall,[3],Not significant
O=C(Nc1ccc(Cl)cc1)NC1CCN(CCc2c[nH]c3ccccc23)CC1,Activity,[1],21
COc1ccccc1OCC(O)CN1CCC(NC(=O)Nc2ccccc2)CC1 (stereo not drawn),SP,[2],212 mmHg
same,Fall,[10],Not significant
same,Fall,[20],-27%
same,Fall,[5],27%
O=C(CCCN1CCC(NC(=S)NC(=O)c2ccccc2)CC1)c1ccccc1,SP,[2],186 mmHg
same,Fall,[3],Not significant
same,Fall,[4],32%
same,Fall,[5],36%
O=C(Nc1ccccc1)NC1CCN(CCc2c[nH]c3ccccc23)CC1,Activity,[1],29
O=C(NC(=O)c1cccs1)NC1CCN(CCCC(=O)c2ccc(F)cc2)CC1,Fall,[15],36%
same,SP,[6],171 mmHg
same,Fall,[7],28%
same,SP,[2],179 mmHg
same,Fall,[8],48%
same,Fall,[4],45%
same,Fall,[12],35%
same,Fall,[5],49%
same,Fall,[21],16%
same,SP,[13],174 mmHg
same,Fall,[17],21%
same,Fall,[14],Not significant
